Measured values from different studies.
Lines come from different studies, so protocols differ.
Target: Mitogen-activated protein kinase kinase kinase 4 (MAP3K4, Homo sapiens, UniProt Q9Y6R4)

SMILES	read-out	action	technique	tested at	measurement	value
N#Cc1ccc(NC(=O)Nc2ccccc2)cc1	cell-free assay	–	competition with immobilised ligand	25 µM	remaining binding	77%
CC#CC(=O)N1CCC[C@H]1c1nc(-c2ccc(C(=O)Nc3ccccn3)cc2)c2c(N)nccn12	enzyme activity	inhibitor	–	1 µM	inhibition	19%
C#Cc1cnc(Nc2ccnc(CO)c2)nc1Nc1ccccc1S(C)(=O)=NC#N (centres unmarked)	cell-free assay	–	–	1 µM	remaining signal	86%
Cc1ccc(NC(=O)c2ccnc(C(F)(F)F)c2)cc1-c1cc(OCCO)nc(N2CCOCC2)c1	binding	–	competition with immobilised ligand	1 µM	remaining binding	90%
CCCCC(=O)Nc1ccc(-c2ccc3ncn(CCC)c(=O)c3c2)cn1	binding	–	competition with immobilised ligand	0.5 µM	remaining binding	76%
C[C@H]1CC[C@H](n2c3cnccc3c3cnc(Nc4ccc5c(n4)CCN(C(=O)CO)C5)nc32)CC1	binding	–	competition with immobilised ligand	1 µM	remaining binding	100%
CO[C@@H]1[C@H](N(C)C(=O)c2ccccc2)C[C@H]2O[C@]1(C)n1c3ccccc3c3c4c(c5c6ccccc6n2c5c31)C(=O)NC4	enzyme activity	inhibitor	–	1 µM	inhibition	4%
C1=C/COCc2cc(ccc2OCCN2CCCC2)Nc2nccc(n2)-c2cccc(c2)COC/1	binding	–	–	0.1 µM	remaining binding	100%
